Holding throughout (type): biochemical
One assay deals with Wt-Tau441 (Homo sapiens, UniProt P10636). As to the kind of experiment: ThT fluorescence assay of Wt-Tau fibrillization. The gist of the method:
(§1)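 Lyophilized full-length Tau441 (wild-type or ΔK280) was diluted to 40 µM stock in 25 mM NaPi, 25 mM NaCl, 2.5 mM EDTA, pH 6.8, and used at 10 µM final with 25 µM ThT. Aggregation was started with 0.0625 µM heparin. Water-dissolved test compound was added at 50, 10 or 1 µM. Fluorescence was followed over time. Curves were fitted to a Boltzmann sigmoid and scaled to maximal control fluorescence; Wt-Tau relative F was taken at 30 h.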

The target of a further assay is Tau441-ΔK280 (Homo sapiens, UniProt P10636, DEL597-597). As to the kind of experiment: ThT fluorescence assay of Tau-ΔK280 fibrillization. Conditions: both 5/1 and 1/1 ratios. The gist of the method: as §1
Another assay addresses Aβ1-42 (Homo sapiens, UniProt P05067). As to the kind of experiment: ThT fluorescence assay of Aβ1-42 fibrillization. Conditions: compound/Aβ1-42 ratio 1/1.

Aβ1-42, sequence (P05067 672-713): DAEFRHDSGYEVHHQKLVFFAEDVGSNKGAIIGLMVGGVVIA

In the case of `CN(C)c1ccc2nc3ccc(=[N+](C)C)cc-3sc2c1` [MB, methylthioninium chloride], at Wt-Tau441 (compound/Wt-Tau ratio 0.1/1), the “decrease of F versus Wt-Tau control” value came out at 50%. Moreover, at Wt-Tau441 (compound/Wt-Tau ratio 1/1, N.A. = no aggregation), the “t1/2, change versus Wt-Tau control” value is “+55%”. Moreover, the “inhibition of the aggregation of Wt-Tau (in words)” value on Wt-Tau441 (compound/Wt-Tau ratio 5/1, ThT) is “complete inhibition”. In addition, the “inhibition of the aggregation of Tau-ΔK280 (in words)” value at Tau441-ΔK280 was “complete inhibition”.

For `Oc1ccc(/C=C/c2cc(O)cc(O)c2)cc1` [Resveratrol], the “F, change versus Aβ1-42 control” value on Aβ1-42 was -78%.

Values taken from PMC12489099 (Nature Communications, 2025).
